What is called Ki is a dissociation constant, usually derived from enzyme kinetics or from competition with a known ligand. As usually defined, the Kd is the constant that tells how readily two partners part at equilibrium.

Here are results for 7 compounds from paper PMC2943495 (Chemistry & biology, 2010).

Data set [1] addresses FRB-FKBP (Homo sapiens, UniProt P42345+P62942). As to the kind of experiment: Real-time reversibility of CBG-N + CBG-C PCA. The class given is cell-based.
Data set [2] concerns the target FRB-FKBP. The note with it: ref Bierer et al., 1990, cited from earlier work.
The conditions of data set [3]: ref Inoue et al., 2005; cited from earlier work.
Data set [4] deals with β-cat/β-TrCP. As to the kind of experiment: Two-color PCA switch, green: β-cat/β-TrCP interaction. The class given is cell-based. The following applies: HEK293T.
The subject of data set [5] is IκBα/β-TrCP. As to the kind of experiment: Two-color PCA switch, red: IκBα/β-TrCP interaction. The class given is cell-based. The note with it: HEK293T, TNFα 20 ng/ml.
The test system of data set [6] is PCA luciferase. As to the kind of experiment: Control: effect on PCA luciferase enzyme activity. The note with it: data not shown.
Data set [7] concerns NFκB. As to the kind of experiment: NFκB-dependent transcriptional reporter. The following applies: HEK293T, 2 hours. Format: cell-based. In short, it runs like this:
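HEK293T cells in 24-well plates were transfected with an NFκB-driven FLuc reporter (200 ng/well). At 48 h the medium was changed to DMEM imaging medium. After 15 min equilibration a pre-treatment image was taken. Cells then received TNFα (20 ng/ml final) and/or a GSK3β inhibitor (50 μM final) or DMSO vehicle, and were re-imaged after 2 h in a humidified 5% CO2 incubator. Photon flux is reported as mean fold-initial ± S.E.M.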

Data set [8] relates to EGFR. As to the kind of experiment: EGFR-CBG PCA conformation sensing in CHO TetOn cells. Format: cell-based. In short, it runs like this:
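CHO TetOn cells in 96-well plates were transfected for 24 h with EGFR-CBG PCA fusion pairs, then serum-starved for 3 h. They were pre-incubated for 20 min untreated, with DMSO vehicle, or with test compound (10 μM). Baseline was imaged every 15 s for 10 min, then 25 nM EGF was added and imaging continued for 20 min. Untreated-well signal was subtracted. Mean of 8 replicate wells.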

Data set [9] addresses ΔFRB (S2035I)-FKBP (Homo sapiens, UniProt P42345+P62942, S2035I). Kind of data set: Luciferase PCA with mutant S2035I FRB. Format: cell-based. The following applies: HEK293T, 100 nM rapamycin for 6 hrs, Δ-N fusions.
In data set [10] the test system is IκBα. As to the kind of experiment: IκBα-FLuc fusion reporter processing in HepG2 cells. The class given is cell-based. The note with it: HepG2, TNFα 20 ng/mL. In short, it runs like this: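 HepG2 cells were transiently transfected with a κB5-driven IκBα-FLuc fusion reporter (wild type or Ser32/Ser36 Ala mutants). After 48 h the medium was replaced with fresh medium containing D-luciferin, and cells were stimulated with TNFα (20 ng/mL) or vehicle. Real-time bioluminescence imaging was run under 5% CO2. Photon flux is reported as fold-initial, fold-untreated, mean ± S.E.M.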

Sequence of FRB-FKBP (Homo sapiens, UniProt P42345+P62942) (P42345 2024-2113 limits assumed): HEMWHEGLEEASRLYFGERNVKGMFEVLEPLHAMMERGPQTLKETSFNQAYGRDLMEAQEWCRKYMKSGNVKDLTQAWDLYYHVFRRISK
Sequence of FRB-FKBP (Homo sapiens, UniProt P42345+P62942) (P62942 whole entry): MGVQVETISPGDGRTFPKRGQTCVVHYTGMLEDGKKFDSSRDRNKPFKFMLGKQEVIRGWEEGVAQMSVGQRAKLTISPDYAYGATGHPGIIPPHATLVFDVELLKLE
Sequence of ΔFRB (S2035I)-FKBP (P42345 2024-2113 S2035I): as the sequence (P42345 2024-2113 limits assumed) above, with S12I counted along it
Sequence of ΔFRB (S2035I)-FKBP (P62942 whole entry, the tested form may be a part): as the sequence (P62942 whole entry) above

For `C=CC[C@@H]1/C=C(\C)C[C@H](C)C[C@H](OC)[C@H]2O[C@@](O)(C(=O)C(=O)N3CCCC[C@H]3C(=O)O[C@H](/C(C)=C/[C@@H]3CC[C@@H](O)[C@H](OC)C3)[C@H](C)[C@@H](O)CC1=O)[C@H](C)C[C@@H]2OC` [FK506], in [1] (HEK293T, CBG-N + CBG-C, rapamycin 10 nM, FK506 10 μM added at […]), the “change of bioluminescence after rapamycin pre-treatment” value is recorded as “brisk loss of bioluminescence”. In addition, the Ki in data set [2] (read-out: previously reported literature Ki) is 0.4 nM. The membrane permeability result in [3] was “somewhat low”.

For `Cn1cc(C2=C(c3ccc(Cl)cc3Cl)C(=O)NC2=O)c2ccccc21` [SB-216763], the “basal β-cat/β-TrCP interactions (green photon flux)” value in [4] (SB-216763 50 μM) is given as “attenuated”. Moreover, in [5] (SB-216763 50 μM), the “basal and TNFα-induced IκBα/β-TrCP interactions (red photon flux)” value was “inhibited”. Besides, the “effect on PCA luciferase enzyme activity per se” value in [6] is “no effect”. Moreover, the “TNFα-stimulated NFκB-dependent transcription (FLuc reporter)” value in data set [7] (TNFα 20 ng/ml combined with SB216763 50 μM) is given as “dramatically attenuated”.

For `N#CC(=C(/N)Sc1ccccc1N)/C(C#N)=C(/N)Sc1ccccc1N` [U0126], the “recovery of luciferase PCA activity after EGF” value in data set [8] (10 μM U0126, 25 nM EGF) is “blunted recovery of luciferase PCA activity”.

In the case of `C[C@@H]1C[C@@H]([C@H](O)CC2CC(=O)NC(=O)C2)C(=O)[C@@H](C)C1` [cycloheximide], the “luciferase activity after rapamycin induction” value in [1] (cycloheximide 100 μM added to rapamycin-induced cells) is recorded as “remained stable for up to 8 hours”.

Take `CO[C@H]1C[C@@H]2CC[C@@H](C)[C@@](O)(O2)C(=O)C(=O)N2CCCC[C@H]2C(=O)O[C@H]([C@H](C)C[C@@H]2CC[C@@H](O)[C@H](OC)C2)CC(=O)[C@H](C)/C=C(\C)[C@@H](O)[C@@H](OC)C(=O)[C@H](C)C[C@H](C)/C=C/C=C/C=C/1C` [rapamycin]: the “induction of PCA signal” value in data set [9] is “no detectable induction”. For the same compound, in [2] (read-out: previously reported Kd), the Kd was 0.2 nM. Also, the membrane permeability result in data set [3] is on record as “somewhat low”.

With “EGF: recombinant mouse EGF ligand inducing EGFR activation (NSYPGCPSSYDGYCLNGGVCMHIESLDSYTCNCVIGYSGDRCQTRDLRWWELR; UniProt P01132 977-1029, looked up)”, in data set [8] (25 nM recombinant mouse EGF), the “luciferase PCA signal response” value was “rapid biphasic signal response”.

Take TNFα: in [4] (TNFα 20 ng/ml), the “β-cat/β-TrCP basal green photon flux” value was “no substantial change”. For the same compound, in data set [5], the “IκBα/β-TrCP interactions (red photon flux)” value is given as “increase in red photon flux”. In addition, the “NFκB-dependent transcription (FLuc reporter)” value in data set [7] (TNFα 20 ng/ml alone) is recorded as “robust transcriptional stimulation”. For the same compound, the “IκBα-FLuc reporter signal (wild type)” value in [10] is “loss of signal”.
